The subject of assay [1] is Mus musculus. Briefly: Antiinflammatory activity in BALB/c mouse assessed as inhibition of monoclonal anti-CD3-induced IL-2 production at 10 mg/kg, po administered 1 hr before monoclonal anti-CD3 challenge measured after 2 hrs by ELISA relative to control. The assay is classed as functional. In short, it runs like this: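 Female BALB/c mice (~20 g) dosed orally at 10 mg/kg, 1 h before iv anti-CD3 monoclonal antibody (clone 145-2C11, 10 µg/kg). Vehicle (saline) plus antibody group served as positive control. Plasma IL-2 determined from heart-puncture blood 2 h after stimulation, under anaesthesia. Inhibition expressed relative to vehicle; n = 8 mice/group.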
For orientation: An ELISA detects its analyte on a solid surface through an enzyme-linked reagent.

The test system of assay [2] is Mus musculus. As to the kind of experiment: Antiinflammatory activity in iv dosed BALB/c mouse assessed as inhibition of monoclonal anti-CD3-induced IL-2 production administered 10 min before monoclonal anti-CD3 challenge measured after 2 hrs by ELISA.
Assay [3] has as its system Mus musculus. As to the kind of experiment: Antiinflammatory activity in BALB/c mouse assessed as inhibition of monoclonal anti-CD3-induced IL-2 production at 10 mg/kg, iv administered 10 min before monoclonal anti-CD3 challenge measured after 2 hrs by ELISA. To be noted: BLD = below limit of detection.

On to `Cc1ccc2cc(-c3n[nH]c4ccc(NC5CCNC5)cc34)[nH]c2c1` (centres undefined), for which the inhibition in vivo at 10 mg/kg in the assay with Mus musculus [1] is over 80%. Further, in the assay on Mus musculus [2], the ED50 came to 2.1 mg/kg and the inhibition result is “Dose-dependent effect”. Moreover, the inhibition result with Mus musculus [3] is reported as “BLD”.

In general, inhibition in vivo refers to how much of the control response was suppressed. What is called ED50 is the dose at which the effect has come halfway, by size or by number of responders.

The values above are taken from ChEMBL document CHEMBL1681705, “Optimisation of ITK inhibitors through successive iterative design cycles” (Bioorg Med Chem Lett, 2011).
